This note sets out measurements from PubChem BioAssay AID373 (The Scripps Research Institute Molecular Screening Center, 2006).

Structures are written as SMILES. Among all 60,000 compounds or so, about 60 (0.1%) were called active.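 Rule for the calls: active = activation above the screen-wide mean plus 3 SD (cut at about 4.5% in these data, passing the limit was not always enough); inactive = the rest, inconclusive results apart.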 Shown is part of a subset that was picked to be rich in actives.

Chain of Sphingosine 1-phosphate receptor 3 (Homo sapiens) (Q99500 whole entry, looked up): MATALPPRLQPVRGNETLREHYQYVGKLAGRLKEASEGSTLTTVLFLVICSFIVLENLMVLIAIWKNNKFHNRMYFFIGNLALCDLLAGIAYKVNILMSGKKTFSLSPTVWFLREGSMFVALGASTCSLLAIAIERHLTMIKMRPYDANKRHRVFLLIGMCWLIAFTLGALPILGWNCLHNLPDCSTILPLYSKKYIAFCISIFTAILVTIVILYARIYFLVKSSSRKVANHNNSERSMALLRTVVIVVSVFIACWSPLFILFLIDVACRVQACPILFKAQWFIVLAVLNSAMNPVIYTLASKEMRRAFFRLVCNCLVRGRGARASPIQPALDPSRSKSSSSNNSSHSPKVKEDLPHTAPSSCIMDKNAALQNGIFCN

The target in this assay is Sphingosine 1-phosphate receptor 3 (Homo sapiens) (UniProt Q99500). Nature of the assay: activators of S1P3 receptor signaling – cell-based, primary and confirmation, NFAT-BLA reporter, primary screen (AID 373). To be noted: S1P3 NFAT-BLA reporter cells, agonism, FRET ratio, at 4.5 µM, hits give high values, relative to 1 µM S1P, basal subtracted. An outline of the steps:
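material = human S1P3 NFAT-BLA reporter CHO cells | schedule = 4 h compound at 37 °C, 2 h substrate at RT | measured by = fluorescent BLA substrate, ex 405 nm, em 460/535 nm ratio | controls = 1 µM S1P reference | replication = primary once, confirmation triplicate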
On to `CCOc1ccc(CNC(=O)C2CC(=O)N(C3CCCC3)C2)cc1OC` (configuration not stated), for which the activation was 0.9% (inactive).

Take `O=C1CCC(Cc2ccccc2)N1` (configuration not stated): the activation was 0.3% (inactive).

For `CCCCOc1ccc(-c2nnc(-c3ccco3)o2)cc1`, the activation was -0.5% (inactive).

In the case of `COC(=O)N1CN(C(=O)OC)CN(C(=O)OC)C1`, the activation is -0.2% (inactive).

As to `COC(=O)CN(c1nc(C)c(Cl)c(OC)n1)S(=O)(=O)c1ccc(C)cc1`, the activation is -1.1% (inactive).

In the case of `O=C(O)c1ccc(NS(=O)(=O)c2cccc3nsnc23)cc1`, the activation is -0.5% (inactive).

As to `Cn1c(=O)[nH]c(=O)c2c1nc(Br)n2CCCCSc1nc2ccccc2o1`, the activation is -1.6% (inactive).

Turning to `O=C(NCCN1CCOCC1)c1ccc2c(c1)ncn2C1CCCC1`, the activation is -0.2% (inactive).

Consider `COc1cccc(OCC(=O)Nc2ccccc2C(N)=O)c1`, for which the activation was -1.1% (inactive).

Take `CCOC(=O)N1CCN(C(=O)c2cc3c(-c4ccc(Cl)cc4)nn(C)c3s2)CC1`: the activation is -1.5% (inactive).

In the case of `Cc1cc(C)c2nc(SCCC#N)nc(C)c2c1`, the activation was -0.8% (inactive).

In the case of `c1cc(-c2nn[nH]n2)ccc1CN1CCCCC1`, the activation was -0.2% (inactive).

Regarding `N#CC(C(N)=O)=C1CCC2(CC1)OCCCCO2`, the activation was -0.6% (inactive).

Consider `CC(CNC(=O)c1ccc(Br)o1)NC(=O)c1ccc(Br)o1` (configuration not stated), for which the activation is -0.8% (inactive).

Consider `Cc1ccc(OCC(=O)Nc2ccc(-c3nc4ncccc4o3)cc2)cc1`, for which the activation was 0.4% (inactive).

As to `O=c1c2ccccc2[nH]c(=S)n1CCN1CCC(=C(c2ccc(F)cc2)c2ccc(F)cc2)CC1`, the activation was -2.2% (inactive).

For `Cc1cc(NC(=O)CCC(=O)N(c2ccccc2)C(C(=O)NC2CCCC2)c2ccncc2)no1` (configuration not stated), the activation is -0.2% (inactive).

As for `O=C(OCCO)c1cc(Cl)c(C(=O)OCCO)cc1Cl`, the activation is -1.2% (inactive).

Take `Cc1cccc(NC(=O)C2CCN(S(=O)(=O)c3cccc4cccnc34)CC2)c1`: the activation was -0.2% (inactive).

`CN(C)c1ccnc2sc3c(=O)n(Cc4ccccc4)cnc3c12`: the activation was -1.9% (inactive).

On to `CCN1C(=O)/C(=C2\SC(N3CCCCC3)=NC2=O)c2ccccc21`, for which the activation is -0.5% (inactive).

For `COc1ccc2c(c1OC)C(=O)OC2c1c(O)nc(SC)n(-c2ccccc2)c1=O` (configuration not stated), the activation is -2.9% (inactive).

Turning to `CCc1nnc(NC(=O)c2cccs2)s1`, the activation is 0.7% (inactive).

In the case of `COc1ccc(C(=O)N(CCN2CCOCC2)CC(=O)NC2CCCC2)cc1OC`, the activation was 0.6% (inactive).

As to `CCn1c(=O)cc(O)c2ccccc21`, the activation is 0.7% (inactive).

Turning to `CCOC(=O)C1=C(C)N=c2s/c(=C\C(=O)OC)c(=O)n2C1c1ccc(OC)cc1` (configuration not stated), the activation was -0.8% (inactive).

For `O=C(CCc1ccccc1)Nc1cccc(-c2nnc(-c3ccco3)o2)c1`, the activation was -0.9% (inactive).

With `CCc1cc(=O)oc2cc(C)cc(OC(C)C(=O)O)c12` (configuration not stated), the activation was -0.4% (inactive).

For `COc1ccc(Cn2nnc3c(=O)[nH]c(C4CCN(C(=O)c5ccccc5Cl)CC4)nc32)cc1`, the activation was -0.1% (inactive).

Consider `COc1ccc(N2C(=O)C3CCCN3C2c2cccc(OC)c2)cc1` (configuration not stated), for which the activation was -0.5% (inactive).

Regarding `Cc1ccc(C(=O)Nc2nnc(-c3cccs3)s2)cc1C`, the activation is -0.6% (inactive).

For `COc1ccccc1NC(=O)CN1CCN(S(=O)(=O)c2ccc(Br)cc2)CC1`, the activation is -0.8% (inactive).

On to `Cc1ccc(C(C(=O)NCc2ccco2)N(CC2CCCO2)C(=O)Cn2nnc3ccccc32)cc1` (configuration not stated), for which the activation was -0.7% (inactive).

`CC1CCN(Cc2nc3c(c(=O)n(C)c(=O)n3C)n2Cc2cccc3ccccc23)CC1`: the activation is -0.5% (inactive).

In the case of `COC(=O)Cn1c(=NC(=O)CSCC(=O)Nc2cc(C)on2)sc2ccccc21`, the activation is -0.5% (inactive).

As for `COC(=O)c1c(-c2ccc(C)cc2)csc1N`, the activation is -0.4% (inactive).

Take `CCOC(=O)N1CCN(CC(=O)c2ccc3c(c2)CCN3)CC1`: the activation was 0% (inactive).

`CC(C)(C)c1ccc(NC(=O)NCc2ccco2)cc1`: the activation was -0.2% (inactive).

Regarding `CC(=O)CCS(=O)(=O)c1ccc(C)c(C)c1`, the activation is -3% (inactive).

In the case of `COC(=O)c1ccc(CSc2nncn2C)cc1`, the activation was -1.1% (inactive).

For the compound `CCn1cc(C(=O)NCC2CCCO2)c(=O)c2cc(S(=O)(=O)N3CCCCC3)ccc21` (configuration not stated), the activation was -0.3% (inactive).

On to `O=c1oc2c(CN3CCCCC3)c(O)ccc2c2c1CCCCC2`, for which the activation is -1% (inactive).
